What was measured:
L-selectin = molecular target: T1, L-selectin (Homo sapiens, UniProt P14151); test: Inhibitory activity against human chimeric L-selectin-Ig
T1 sequence (P14151 whole entry): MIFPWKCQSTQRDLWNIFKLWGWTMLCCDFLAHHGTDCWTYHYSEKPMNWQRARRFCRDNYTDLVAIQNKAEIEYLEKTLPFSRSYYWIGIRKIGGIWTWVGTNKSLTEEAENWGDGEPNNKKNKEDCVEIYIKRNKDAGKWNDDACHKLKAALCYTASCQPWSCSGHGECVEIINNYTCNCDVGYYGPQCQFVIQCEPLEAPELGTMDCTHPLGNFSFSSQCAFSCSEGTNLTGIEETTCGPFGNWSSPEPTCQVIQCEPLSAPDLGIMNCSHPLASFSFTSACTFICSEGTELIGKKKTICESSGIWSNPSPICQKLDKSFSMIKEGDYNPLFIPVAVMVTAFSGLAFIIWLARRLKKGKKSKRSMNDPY
Method in brief: (§1)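 Competition against binding of the sLeX pentasaccharide ceramide ligand to purified selectin-Ig. The fusions carry the lectin, EGF and two complement regulatory repeats on the human IgG1 hinge/Fc and were expressed in COS7 (transient) or CHO (stable) cells. The P-selectin cDNA came from HUVEC mRNA and the L-selectin cDNA from Jurkat mRNA, both by RT-PCR.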

P-selectin = molecular target: T2, P-selectin (Homo sapiens, UniProt P16109); test: Inhibitory activity against human chimeric Selectin P-Ig; method in brief: as §1
T2 sequence (P16109 whole entry): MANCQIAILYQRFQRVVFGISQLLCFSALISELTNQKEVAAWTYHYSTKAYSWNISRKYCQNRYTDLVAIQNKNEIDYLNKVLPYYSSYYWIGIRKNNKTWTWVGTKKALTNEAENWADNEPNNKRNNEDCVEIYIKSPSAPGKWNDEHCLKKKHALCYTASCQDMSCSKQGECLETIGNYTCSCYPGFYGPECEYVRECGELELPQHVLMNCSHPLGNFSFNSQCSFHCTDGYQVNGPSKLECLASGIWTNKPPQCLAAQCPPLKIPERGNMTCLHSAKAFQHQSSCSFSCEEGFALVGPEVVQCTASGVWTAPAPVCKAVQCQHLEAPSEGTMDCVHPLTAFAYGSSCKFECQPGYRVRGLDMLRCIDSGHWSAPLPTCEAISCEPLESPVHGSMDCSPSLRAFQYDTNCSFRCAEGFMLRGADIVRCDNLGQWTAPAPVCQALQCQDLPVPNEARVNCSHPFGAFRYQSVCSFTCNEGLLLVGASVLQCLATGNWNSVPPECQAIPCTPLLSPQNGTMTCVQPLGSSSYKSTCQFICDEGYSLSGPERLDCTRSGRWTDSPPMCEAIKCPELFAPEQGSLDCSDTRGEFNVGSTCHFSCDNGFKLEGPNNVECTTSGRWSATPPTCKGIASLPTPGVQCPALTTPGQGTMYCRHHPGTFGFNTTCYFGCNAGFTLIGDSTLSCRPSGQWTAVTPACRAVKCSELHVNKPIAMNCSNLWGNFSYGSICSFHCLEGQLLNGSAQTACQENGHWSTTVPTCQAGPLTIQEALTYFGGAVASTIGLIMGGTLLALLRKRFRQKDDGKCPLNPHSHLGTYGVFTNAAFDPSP

E-selectin = molecular target: T3, E-selectin (Homo sapiens, UniProt P16581); test: Inhibitory activity against human chimeric E-selectin-Ig
T3 sequence (P16581 whole entry): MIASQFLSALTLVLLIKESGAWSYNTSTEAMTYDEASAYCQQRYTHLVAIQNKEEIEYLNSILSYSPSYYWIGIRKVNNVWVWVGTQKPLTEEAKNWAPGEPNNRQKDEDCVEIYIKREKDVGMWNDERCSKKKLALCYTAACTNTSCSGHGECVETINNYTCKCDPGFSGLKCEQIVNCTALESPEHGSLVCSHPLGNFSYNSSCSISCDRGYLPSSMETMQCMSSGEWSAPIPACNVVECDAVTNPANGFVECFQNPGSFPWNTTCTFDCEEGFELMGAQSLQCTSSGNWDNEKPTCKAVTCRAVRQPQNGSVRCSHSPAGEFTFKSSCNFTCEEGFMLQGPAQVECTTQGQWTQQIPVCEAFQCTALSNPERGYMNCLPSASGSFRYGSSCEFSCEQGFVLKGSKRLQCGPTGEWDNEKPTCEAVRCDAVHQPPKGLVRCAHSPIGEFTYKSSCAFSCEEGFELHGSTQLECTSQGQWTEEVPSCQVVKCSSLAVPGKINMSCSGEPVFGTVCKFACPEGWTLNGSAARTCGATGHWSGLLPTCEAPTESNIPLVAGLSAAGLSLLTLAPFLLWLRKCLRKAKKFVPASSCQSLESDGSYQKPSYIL
Method in brief: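 Competitive ELISA. sLeX-pentaceramide was adsorbed at 100 pmol per well and blocked with 5% BSA-PBS. E-selectin-Ig fusion (lectin, EGF and two complement regulatory repeats on human IgG1 hinge/CH2/CH3; cDNA from HUVEC mRNA) was precomplexed 30 min with biotin-anti-human IgG(Fc)/streptavidin-alkaline phosphatase. Compound at 100, 25, 6.25 or 1.56 µM final was preincubated with the complex 30 min, then 37 °C for 45 min. pNPP read at 405 nm; duplicates.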

SMILES	IC50 (L-selectin) [µM]	IC50 (P-selectin) [µM]	IC50 (E-selectin) [µM]
CC(=O)N[C@H]1[C@H]([C@H](O)[C@H](O)CO)O[C@@](O[C@@H]2[C@H](O)[C@@H](O)[C@H](O[C@H]3[C@H](O[C@@H]4O[C@@H](C)[C@@H](O)[C@@H](O)[C@@H]4O)[C@@H](O)CO[C@@H]3CO)O[C@@H]2O)(C(=O)O)C[C@@H]1O	220	> 1000	240
C[C@@H]1O[C@@H](O[C@@H]2CCO[C@H](CO)[C@H]2O[C@@H]2O[C@H](CO)[C@H](O)[C@H](OP(=O)(O)O)[C@H]2O)[C@@H](O)[C@H](O)[C@@H]1O	420	> 1000	> 1000
CC(=O)N[C@H]1[C@H]([C@H](O)[C@H](O)CO)O[C@@](O[C@H]2[C@@H](O)[C@@H](CO)O[C@@H](O[C@@H]([C@H](O[C@@H]3O[C@@H](C)[C@@H](O)[C@@H](O)[C@@H]3O)[C@H](C=O)NC(C)=O)[C@H](O)CO)[C@@H]2O)(C(=O)O)C[C@@H]1O [SIALYL LEWIS X]	> 1000	> 1000	600

The remaining lines, values ahead:

IC50 (L-selectin) [µM]	IC50 (P-selectin) [µM]	IC50 (E-selectin) [µM]	SMILES
> 1000	560	> 1000	C[C@@H]1O[C@@H](O[C@@H]2CCO[C@H](CO)[C@H]2O[C@@H]2O[C@H](CO)[C@H](O)[C@H](OS(=O)(=O)O)[C@H]2O)[C@@H](O)[C@H](O)[C@@H]1O
> 1000	> 1000	> 1000	CC(=O)N[C@H]1CO[C@H](CO)[C@@H](O[C@@H]2O[C@H](CO)[C@H](O)[C@H](OS(=O)(=O)O)[C@H]2O)[C@@H]1O[C@@H]1O[C@@H](C)[C@@H](O)[C@@H](O)[C@@H]1O
> 1000	670	> 1000	C[C@@H]1O[C@@H](O[C@H]2[C@H](O[C@@H]3O[C@H](CO)[C@H](O)[C@H](OS(=O)(=O)O)[C@H]3O)[C@@H](CO)OC[C@@H]2O)[C@@H](O)[C@H](O)[C@@H]1O
